p97 inhibitor: inhibitors of human p97 ATPase. recombinant p97 ATPase, Kinase-Glo ATP luminescence, 3 h. inhibition, % at 8 µM. hit rate 0.42% among 220,000. P55072. AID 1481; in the data active = inhibition above about 15%
Target sequence (P55072 whole entry, looked up): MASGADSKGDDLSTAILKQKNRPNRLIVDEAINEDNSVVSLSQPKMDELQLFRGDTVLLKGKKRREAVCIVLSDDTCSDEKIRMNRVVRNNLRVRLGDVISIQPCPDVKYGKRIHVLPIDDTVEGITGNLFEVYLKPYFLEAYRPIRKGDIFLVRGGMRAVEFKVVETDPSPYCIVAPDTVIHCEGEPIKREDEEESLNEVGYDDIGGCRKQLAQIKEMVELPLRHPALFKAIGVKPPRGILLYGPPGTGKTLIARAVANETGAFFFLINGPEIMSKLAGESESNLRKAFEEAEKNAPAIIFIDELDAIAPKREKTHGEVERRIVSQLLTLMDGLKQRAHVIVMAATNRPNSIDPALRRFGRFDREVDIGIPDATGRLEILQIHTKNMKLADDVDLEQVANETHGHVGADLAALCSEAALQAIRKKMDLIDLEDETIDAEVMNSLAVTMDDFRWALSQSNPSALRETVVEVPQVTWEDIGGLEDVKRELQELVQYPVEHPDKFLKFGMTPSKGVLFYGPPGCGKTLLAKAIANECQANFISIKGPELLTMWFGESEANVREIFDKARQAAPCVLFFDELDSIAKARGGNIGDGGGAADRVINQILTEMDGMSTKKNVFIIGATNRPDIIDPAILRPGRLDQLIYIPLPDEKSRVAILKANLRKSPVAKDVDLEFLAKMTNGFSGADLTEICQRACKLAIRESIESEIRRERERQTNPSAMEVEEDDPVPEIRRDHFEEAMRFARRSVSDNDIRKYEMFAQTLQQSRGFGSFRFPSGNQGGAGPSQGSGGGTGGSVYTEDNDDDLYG
RBBP9 inh: human RBBP9 hydrolase inhibition; O75884; recombinant RBBP9, FP-Rh probe fluorescence polarization; inhibition, % at 7.94 µM; hit rate 0.2% among 220,000;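 active = inhibition above the campaign mean of all tested compounds plus 3 SD, cut at about 14% in these data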
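Test system – recombinant human RBBP9 · Input – RBBP9 2.5 µM in dispensing solution, pre-mixing · Medium – Tris buffer pH 8.0, NaCl, Pluronic · Schedule – preincubation 30 min plus labeling 45 min at 25 °C · Measured by – fluorescence polarization · Measure – % inhibition · Controls – DMSO and no-protein wells · Replicates – one well per compound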
L929 necroptosis: blocks zVAD induced death of L929 cells; L929 zVAD necroptosis rescue, ATP luminescence, 24 h; with zVAD 60 µM; viability rescue, % at 10 µM; hit rate 0.38% among 220,000; AID 1377;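 active = activation, scaled between plate controls, above about 75%, limit read from the data; inactive = activation under that limit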
PfM18AAP inh: PfM18AAP enzyme inhibition. recombinant PfM18AAP, H-Glu-NHMec fluorogenic cleavage. inhibition, % at 7.35 µM. hit rate 1.2% among 290,000. AID 1822;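 active = inhibition above the campaign mean inhibition over all tested compounds plus 3 SD, cut at about 28% in these data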
Wee1 degr inh: human Wee1 degradation inhibition, primary screen. P30291. AID 1321. reporter increase, % at 5 µM. hit rate 1.2% among 220,000. HeLa Luc-Wee1K328M stability, luciferase luminescence; 100% = proteasome inhibitor MG132 effect;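 active = activation above the mean of all tested compounds plus 3 SD, set per screening run, cut at about 8.8% in these data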;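 note: cells exposed to compound for 20 h before luminescence read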
TNF necrop inh: TNF-alpha cell death inhibition in Jurkat FADD-/- cells; hit rate 0.068% among 220,000; activation (protection from cell death), % at 10 µM; Jurkat FADD-/- TNF necroptosis rescue, ATP luminescence, 24 h; 0 = TNF only, 100 = no-TNF cells;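 active = activation, meaning protection from cell death, of at least 50% relative to plate controls; inactive = activation below 50%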;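 note: necroptosis triggered by 40 ng/mL TNF-alpha added together with compound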
Wee1 degr conf: confirmation of human Wee1 degradation inhibitors; shares compounds with Wee1 degr inh; HeLa Luc-Wee1K328M degradation, luminescence; vehicle 0%, proteasome-blocked wells 100%; activation, % at 5 µM; hit rate 4% among 1,100; AID 1410; in the data active = activation above about 8.9%
A number is an active result; i = inactive; nt = no result shown. Sampled rows, rich in hits. Any-hit rate of the full collection: about 2.7%.

SMILES | p97 inhibitor | RBBP9 inh | L929 necroptosis | PfM18AAP inh | Wee1 degr inh | TNF necrop inh | Wee1 degr conf
Cc1ccc(CN=C2Nc3ccccc3CS2)cc1 | i | i | i | i | i | i | nt
CCOC(=O)c1c(-c2ccccc2)csc1NC(=O)CSc1nnc(C)s1 | i | i | i | i | 12.0 | i | i
O=C(CCc1n[nH]c(=O)[nH]c1=O)Nc1cccc([N+](=O)[O-])c1 | i | i | i | i | 13.3 | i | i
O=C(CCNC(=O)Cn1ccc2ccccc2c1=O)NCCc1ccc(Cl)cc1 | i | i | i | i | i | i | nt
COc1ccc(Nc2nc(S(=O)(=O)c3ccc(C)cc3)c(Cl)s2)cc1 | i | i | i | i | 11.4 | i | i
Cc1cc(C)c(S(=O)(=O)Nc2ccccc2C(=O)N2CCCC2)c(C)c1 | nt | nt | nt | i | nt | nt | nt
COC(=O)c1ccc(COc2ccccc2/C=C(\C#N)C(=O)Nc2ccccc2C)cc1 | i | i | i | i | 20.3 | i | i
O=C(/C=C/c1ccco1)NC(=S)Nc1cccc(-c2nc3ccccc3s2)c1 | i | i | i | i | 13 | i | i
COC(=O)CNC(=O)C1CCCN1C(=O)OC(C)(C)C (centres undefined) | i | i | i | i | 13 | i | i
CCc1[nH]nc2c1C1(CCN(C(=O)OCc3ccccc3)CC1)C(C#N)=C(N)O2 | i | i | i | i | 16 | i | i
O=C(/C=C\Nc1ccc(Br)cc1)c1cccnc1 | i | i | i | i | 11.0 | i | i
CCOC(=O)C1(C)NC(c2cccc(C)c2)C2C(=O)N(c3ccccc3)C(=O)C21 (centres undefined) | nt | nt | nt | i | nt | nt | nt
CC(=O)Nc1ccc(C(=O)CSc2nnnn2C2CCCC2)cc1 | i | i | i | i | i | i | nt
CCN1CCN(Cc2ccc(NC(=O)Nc3ccccc3)cc2)CC1 | i | i | i | i | i | i | nt
CCCc1cc(=O)n2[nH]c(-c3ccc(C)cc3)cc2n1 | i | i | i | i | 13 | i | i
Cc1csc(SCC(=O)NC(=O)NC(C)(C)C)n1 | i | i | i | i | i | i | nt
O=[N+]([O-])c1ccccc1/C=N/n1c(C(F)(F)F)n[nH]c1=S | i | i | i | i | 12 | i | i
Cc1onc(-c2ccccc2)c1C(=O)N=C(N)c1ccc(C(F)(F)F)cc1 | i | i | i | i | i | i | nt
CSCC[C@H](NC(=O)N1CCn2c1nc1ccccc12)C(=O)NCc1ccc(F)cc1 | nt | nt | nt | i | nt | nt | nt
CN(CC(=O)NCCCc1ccccc1)S(=O)(=O)c1ccc(Br)cc1 | nt | nt | nt | i | nt | nt | nt
CCCCNc1nc(N)nc(-c2cc(Cl)ccc2O)n1 | i | i | i | i | 14.1 | i | i
Cc1ccsc1/C=C1\CCc2ccccc2C1=O | i | i | i | i | 16.0 | i | i
CC1(C)CC(=O)C2=C(C1)OC(N)=C(C#N)C2c1ccoc1 (centres undefined) | i | i | i | i | i | i | nt
CN(C)S(=O)(=O)c1cccc(C(=O)OCC(=O)NC2CCCc3ccccc32)c1 (centres undefined) | i | i | i | i | i | i | nt
C=C(C)CNC(=S)N/N=C/c1c(F)cccc1F | i | i | i | i | 14.3 | i | i
SMILES | p97 inhibitor | RBBP9 inh | L929 necroptosis | PfM18AAP inh | Wee1 degr inh | TNF necrop inh | Wee1 degr conf
CCS(=O)(=O)Nc1cccc(-c2nc3cccnc3s2)c1 | i | i | i | i | 12.2 | i | i
CC1CCN(S(=O)(=O)c2cnc[nH]2)CC1 | nt | nt | nt | i | nt | nt | nt
O=C(c1ccccc1)N1CCN(C(=O)c2ccc([N+](=O)[O-])cc2)CC1 | i | i | i | i | i | i | nt
CCOC(=O)c1ccccc1NC(=S)N1CC(C)CC(C)C1 (centres undefined) | i | i | i | i | 14.9 | i | i
O=C(NNC(=O)c1ccccc1OCc1ccc(F)cc1)c1ccccc1O | nt | nt | nt | i | nt | nt | nt
CC(NC(=O)C(c1ccccc1)c1ccccc1)C(=O)N1CCCCC1 (centres undefined) | i | i | i | i | i | i | nt
CCN1CCN(c2ccc([N+](=O)[O-])cc2S(=O)(=O)N2CCOCC2)CC1 | i | i | i | i | 10.9 | i | i
O=C(CN1CCC(n2nnc3cc(C(F)(F)F)ccc32)CC1)Nc1ccc2c(c1)OCCO2 | i | i | i | i | 15 | i | i
Cc1cccc(C(=O)NCC(=O)OCC(=O)N2CCc3ccccc32)c1 | i | i | i | i | 13.3 | i | i
C=C(C)CNC(=S)N/N=C/c1ccc([N+](=O)[O-])cc1 | i | i | i | i | i | i | nt
NNC(=O)CN1C(c2ccccc2Br)=Nc2ccc(Br)cc2C1c1ccccc1 (centres undefined) | i | i | i | i | 11.1 | i | i
OCCC1CN(Cc2cccc(-n3cccn3)c2)CCN1Cc1ccccc1 (centres undefined) | i | i | i | i | i | i | nt
CC(=O)Nc1ccccc1C(=O)C(=O)Nc1ccc(F)c(Cl)c1 | nt | nt | nt | i | nt | nt | nt
CC(=O)Nc1ccc(S(=O)(=O)Nc2nc3cc4c(cc3nc2Cl)OCCO4)cc1 | i | i | i | i | 11 | i | i
CCn1c(CSc2nc3ccccc3s2)nnc1SCC(N)=O | i | i | i | i | 15.6 | i | i
O=C(O)/C=C/c1cnn(-c2ccccc2)c1 | i | i | i | i | 15.1 | i | i
CC[n+]1c(/C=C2/C=C(C)CC(C)C2)sc2ccccc21 (centres undefined) | i | i | i | i | i | i | nt
O=C(Nc1ccon1)c1cccc(S(=O)(=O)N2CCCC2)c1 | i | i | i | i | 29.0 | i | i
O=C(Nc1ccccn1)c1ccc(Cl)s1 | nt | nt | nt | i | nt | nt | nt
Cc1ccc(NC(=S)NNC(=O)Nc2ccccc2)cc1 | i | i | i | 42 | 14 | i | i
CCCCN1C(=O)C2(NNc3ccccc3O2)c2ccccc21 (centres undefined) | i | i | i | i | i | i | nt
C/C(=N\N=c1/sc2ccccc2n1C)c1ccc(N2CCOCC2)cc1 | i | i | i | i | 14 | i | i
CNc1nc(-c2ccc3c(c2)CCN3C(=O)c2ccccc2F)cs1 | i | i | i | i | 11.3 | i | i
Cc1ccc2nc(-c3ccc4c(c3)NC(=O)CO4)cn2c1 | i | i | i | i | 20 | i | i
O=S(=O)(c1ccc(N2CCC(c3ccc(Cl)cc3)=N2)cc1)N(CCO)CCO | i | i | i | i | 11.2 | i | i
SMILES | p97 inhibitor | RBBP9 inh | L929 necroptosis | PfM18AAP inh | Wee1 degr inh | TNF necrop inh | Wee1 degr conf
COc1ccc(CN(C)Cc2cc(=O)n3ccsc3n2)c(OC)c1OC | i | i | i | i | i | i | nt
Cc1ccc(C(=O)O)cc1NC(=S)NC(=O)c1ccc(-c2ccc(Cl)cc2)o1 | i | i | i | i | 12.1 | i | i
N#Cc1ccccc1OCC(=O)NC(=O)NCc1ccccc1 | i | i | i | i | 15 | i | i
COc1cc(OC)c(C(=O)OC(C)C(=O)Nc2cccc(C(F)(F)F)c2)cc1OC (centres undefined) | i | i | i | i | i | i | nt
COc1ccc(C2C(C#N)=C(N)OC3=C2C(=O)CC(C)(C)C3)cc1Cn1nc(C)c([N+](=O)[O-])c1C (centres undefined) | i | i | i | i | i | i | nt
COc1cccc(NC(=S)Nc2ccc(F)cc2)c1 | nt | nt | nt | i | nt | nt | nt

Screening data (PubChem BioAssay)
